From ChEMBL document CHEMBL1629465, “Efficient synthesis of novel 1,2,4-triazole fused acyclic and 21-28 membered macrocyclic and/or lariat macrocyclic oxaazathia crown compounds with potential antimicrobial activity” (2010)
Values after ≈ are worked out from the molar mass of the structure shown.

Legend:
Type in all cases: functional
Aspergillus fumigatus [1] = assay: Antimicrobial activity against Aspergillus fumigatus RCMB 002008 at 1 mg/ml by agar diffusion technique; conditions: read-out: DIZ
Summary of the method: (§1)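 Agar well diffusion. Test compounds and reference standard drugs were diluted to 5.0, 2.5 and 1.0 mg/mL and applied to 0.6 cm wells. Inhibition zone beyond the control was scored as 0 (no inhibition), + (0.1–0.5 cm), ++ (0.6–1.0 cm) or +++ (1.0–1.5 cm).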

Aspergillus fumigatus [2] = assay: Antimicrobial activity against Aspergillus fumigatus RCMB 002008 at 2.5 mg/ml by agar diffusion technique; conditions: read-out: DIZ; summary of the method: as §1
Penicillium italicum [3] = assay: Antimicrobial activity against Penicillium italicum RCMB 001018 at 1 mg/ml by agar diffusion technique; conditions: read-out: DIZ; summary of the method: as §1
Penicillium italicum [4] = assay: Antimicrobial activity against Penicillium italicum RCMB 001018 at 2.5 mg/ml by agar diffusion technique; conditions: read-out: DIZ; summary of the method: as §1
[5] = test system: Syncephalastrum racemosum; assay: Antimicrobial activity against Syncephalastrum racemosum RCMB 016001 at 1 mg/ml by agar diffusion technique; conditions: read-out: DIZ; summary of the method: as §1
[6] = test system: Syncephalastrum racemosum; assay: Antimicrobial activity against Syncephalastrum racemosum RCMB 016001 at 2.5 mg/ml by agar diffusion technique; conditions: read-out: DIZ; summary of the method: as §1
Candida albicans [7] = assay: Antimicrobial activity against Candida albicans RCMB 005003 at 1 mg/ml by agar diffusion technique; conditions: read-out: DIZ; summary of the method: as §1
Candida albicans [8] = assay: Antimicrobial activity against Candida albicans RCMB 005003 at 2.5 mg/ml by agar diffusion technique; conditions: read-out: DIZ; summary of the method: as §1
Candida albicans [9] = assay: Antimicrobial activity against Candida albicans RCMB 005003 at 5 mg/ml by agar diffusion technique; conditions: read-out: DIZ; summary of the method: as §1
Staphylococcus aureus [10] = assay: Antimicrobial activity against Staphylococcus aureus RCMB 106001 at 1 mg/ml by agar diffusion technique; conditions: read-out: DIZ; summary of the method: as §1
Staphylococcus aureus [11] = assay: Antimicrobial activity against Staphylococcus aureus RCMB 106001 at 2.5 mg/ml by agar diffusion technique; conditions: read-out: DIZ; summary of the method: as §1
Staphylococcus aureus [12] = assay: Antimicrobial activity against Staphylococcus aureus RCMB 106001 at 5 mg/ml by agar diffusion technique; conditions: read-out: DIZ; summary of the method: as §1
Pseudomonas aeruginosa [13] = assay: Antimicrobial activity against Pseudomonas aeruginosa RCMB 102002 at 1 mg/ml by agar diffusion technique; conditions: read-out: DIZ; summary of the method: as §1
Pseudomonas aeruginosa [14] = assay: Antimicrobial activity against Pseudomonas aeruginosa RCMB 102002 at 2.5 mg/ml by agar diffusion technique; conditions: read-out: DIZ; summary of the method: as §1
Pseudomonas aeruginosa [15] = assay: Antimicrobial activity against Pseudomonas aeruginosa RCMB 102002 at 5 mg/ml by agar diffusion technique; conditions: read-out: DIZ; summary of the method: as §1
Bacillus subtilis [16] = assay: Antimicrobial activity against Bacillus subtilis RCMB 101001 at 1 mg/ml by agar diffusion technique; conditions: read-out: DIZ; summary of the method: as §1
Bacillus subtilis [17] = assay: Antimicrobial activity against Bacillus subtilis RCMB 101001 at 2.5 mg/ml by agar diffusion technique; conditions: read-out: DIZ; summary of the method: as §1
Escherichia coli [18] = assay: Antimicrobial activity against Escherichia coli RCMB 103001 at 1 mg/ml by agar diffusion technique; conditions: read-out: DIZ; summary of the method: as §1
Escherichia coli [19] = assay: Antimicrobial activity against Escherichia coli RCMB 103001 at 2.5 mg/ml by agar diffusion technique; conditions: read-out: DIZ; summary of the method: as §1
Aspergillus fumigatus [20] = assay: Antimicrobial activity against Aspergillus fumigatus RCMB 002008 by twofold serial dilution method
Summary of the method: (§2)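 MIC was determined by further twofold serial dilution across twelve levels, from 1000 down to 0.49. Strains were the same bacterial, yeast and fungal RCMB isolates used in the diffusion screen.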

Penicillium italicum [21] = assay: Antimicrobial activity against Penicillium italicum RCMB 001018 by twofold serial dilution method; summary of the method: as §2
[22] = test system: Syncephalastrum racemosum; assay: Antimicrobial activity against Syncephalastrum racemosum RCMB 016001 by twofold serial dilution method; summary of the method: as §2
Bacillus subtilis [23] = assay: Antimicrobial activity against Bacillus subtilis RCMB 101001 by twofold serial dilution method; summary of the method: as §2
Escherichia coli [24] = assay: Antimicrobial activity against Escherichia coli RCMB 103001 by twofold serial dilution method; summary of the method: as §2
Aspergillus fumigatus [25] = assay: Antimicrobial activity against Aspergillus fumigatus RCMB 002008 at 5 mg/ml by agar diffusion technique; conditions: read-out: DIZ; summary of the method: as §1
[26] = test system: Syncephalastrum racemosum; assay: Antimicrobial activity against Syncephalastrum racemosum RCMB 016001 at 5 mg/ml by agar diffusion technique; conditions: read-out: DIZ; summary of the method: as §1
Bacillus subtilis [27] = assay: Antimicrobial activity against Bacillus subtilis RCMB 101001 at 5 mg/ml by agar diffusion technique; conditions: read-out: DIZ; summary of the method: as §1
Candida albicans [28] = assay: Antimicrobial activity against Candida albicans RCMB 005003 by twofold serial dilution method; summary of the method: as §2
Staphylococcus aureus [29] = assay: Antimicrobial activity against Staphylococcus aureus RCMB 106001 by twofold serial dilution method; summary of the method: as §2
Pseudomonas aeruginosa [30] = assay: Antimicrobial activity against Pseudomonas aeruginosa RCMB 102002 by twofold serial dilution method; summary of the method: as §2
[31] = Escherichia coli, RCMB 103001, read-out: MIC

| MIC (Escherichia coli [24]; [31]) [µg/mL] | Compound | zone of inhibition at 1000 µg/mL (Aspergillus fumigatus [1]) [mm] | zone of inhibition at 2500 µg/mL (Aspergillus fumigatus [2]) [mm] | zone of inhibition at 1000 µg/mL (Penicillium italicum [3]) [mm] | zone of inhibition at 2500 µg/mL (Penicillium italicum [4]) [mm] | zone of inhibition at 1000 µg/mL [5] [mm] | zone of inhibition at 2500 µg/mL [6] [mm] | zone of inhibition at 1000 µg/mL (Candida albicans [7]) [mm] | zone of inhibition at 2500 µg/mL (Candida albicans [8]) [mm] | zone of inhibition at 1000 µg/mL (Staphylococcus aureus [10]) [mm] | zone of inhibition at 2500 µg/mL (Staphylococcus aureus [11]) [mm] | zone of inhibition at 1000 µg/mL (Pseudomonas aeruginosa [13]) [mm] | zone of inhibition at 2500 µg/mL (Pseudomonas aeruginosa [14]) [mm] | zone of inhibition at 1000 µg/mL (Bacillus subtilis [16]) [mm] | zone of inhibition at 2500 µg/mL (Bacillus subtilis [17]) [mm] | zone of inhibition at 1000 µg/mL (Escherichia coli [18]) [mm] | zone of inhibition at 2500 µg/mL (Escherichia coli [19]) [mm] | other results |
| --- | --- | --- | --- | --- | --- | --- | --- | --- | --- | --- | --- | --- | --- | --- | --- | --- | --- | --- |
| 250 (≈ 384 µM) | OC(COc1ccccc1/C=N\n1c(-c2cccnc2)n[nH]c1=S)COc1ccccc1/C=N\n1c(-c2cccnc2)n[nH]c1=S | 0 | 0 | 6 | 6 | 0 | 1 | 0 | 0 | 0 | 0 | 0 | 0 | 1 | 1 | 0 | 1 | zone of inhibition at 5000 µg/mL (Candida albicans [9]): 0 mm; zone of inhibition at 5000 µg/mL (Staphylococcus aureus [12]): 0 mm; zone of inhibition at 5000 µg/mL (Pseudomonas aeruginosa [15]): 0 mm; MIC (Aspergillus fumigatus [20]): 250 µg/mL (≈ 384 µM); MIC (Aspergillus fumigatus [20]; Aspergillus fumigatus, RCMB 002008, read-out: MIC): 250 µg/mL (≈ 384 µM); MIC (Penicillium italicum [21]): 250 µg/mL (≈ 384 µM); MIC [22]: 250 µg/mL (≈ 384 µM); MIC ([22]; Syncephalastrum racemosum, RCMB 016001, read-out: MIC): 250 µg/mL (≈ 384 µM); MIC (Bacillus subtilis [23]): 250 µg/mL (≈ 384 µM); MIC (Bacillus subtilis [23]; Bacillus subtilis, RCMB 101001, read-out: MIC): 250 µg/mL (≈ 384 µM); MIC (Escherichia coli [24]): 250 µg/mL (≈ 384 µM) |
| 250 (≈ 356 µM) | C1=N\n2c(nnc2-c2cccnc2)SCCCCSc2nnc(-c3cccnc3)n2/N=C\c2ccccc2OCCCCOc2ccccc2/1 | 0 | 0 | 0 | 0 | 0 | 0 | 0 | 1 | 1 | 1 | 0 | 0 | 0 | 0 | 1 | 1 | zone of inhibition at 5000 µg/mL (Aspergillus fumigatus [25]): 0 mm; zone of inhibition at 5000 µg/mL [26]: 0 mm; zone of inhibition at 5000 µg/mL (Bacillus subtilis [27]): 0 mm; MIC (Candida albicans [28]): 250 µg/mL (≈ 356 µM); MIC (Candida albicans [28]; Candida albicans, RCMB 005003, read-out: MIC): 250 µg/mL (≈ 356 µM); MIC (Staphylococcus aureus [29]): 250 µg/mL (≈ 356 µM); MIC (Staphylococcus aureus [29]; Staphylococcus aureus, RCMB 106001, read-out: MIC): 250 µg/mL (≈ 356 µM); MIC (Pseudomonas aeruginosa [30]): 250 µg/mL (≈ 356 µM); MIC (Pseudomonas aeruginosa [30]; Pseudomonas aeruginosa, RCMB 102002, read-out: MIC): 250 µg/mL (≈ 356 µM) |
